Bioassay records from PubChem BioAssay.
The full list was thinned out, with hits kept by preference.
TLR4 MyD88 comp = TLR4-MyD88 interaction inhibition in cells; O00206+Q99836; AID 861; HeLa CL3-4 TLR4/MyD88 BLA complementation, FRET ratio; inhibition, % at 8.4 µM; 200,000 tested, 0.18% active; in the data active = inhibition above about 25%;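 note: 0% = vehicle and 100% = reference inhibitor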
UPR CHOP act = apoptotic UPR (CHOP) activation | CHO-CHOP luciferase reporter, luminescence; percent of tunicamycin response over DMSO baseline | activation, % at 10 µM | 330,000 tested, 0.34% active;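 active = at 10 µM dose, activation of 40% or more, normalized to positive control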;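 note: 100% = tunicamycin at 10 µg/mL and 0% = DMSO alone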
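Test system: CHO-CHOP cells, stable luciferase reporter of PERK-eIF2a-CHOP signalling | Quantity: 500 CHO-CHOP cells per well | Buffer or medium: F12 plus 10% serum | Compound dosing: 10 µM single point, 0.5% DMSO | Schedule: 6 h compound treatment, 37 °C | Signal: Luciferase luminescence | Control set: Tunicamycin high control, DMSO low control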
NOD2 RIPK2 PPI = NOD2-RIPK2 protein interaction inhibition | O43353 | CHO BLA complementation NOD2-RIPK2, CCF4 ratio | inhibition, % at 4.98 µM | 360,000 tested, 0.38% active; in the data active = inhibition above about 21%;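 note: 0% = vehicle only and 100% = reference blocker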
Target sequence (O43353 whole entry, looked up): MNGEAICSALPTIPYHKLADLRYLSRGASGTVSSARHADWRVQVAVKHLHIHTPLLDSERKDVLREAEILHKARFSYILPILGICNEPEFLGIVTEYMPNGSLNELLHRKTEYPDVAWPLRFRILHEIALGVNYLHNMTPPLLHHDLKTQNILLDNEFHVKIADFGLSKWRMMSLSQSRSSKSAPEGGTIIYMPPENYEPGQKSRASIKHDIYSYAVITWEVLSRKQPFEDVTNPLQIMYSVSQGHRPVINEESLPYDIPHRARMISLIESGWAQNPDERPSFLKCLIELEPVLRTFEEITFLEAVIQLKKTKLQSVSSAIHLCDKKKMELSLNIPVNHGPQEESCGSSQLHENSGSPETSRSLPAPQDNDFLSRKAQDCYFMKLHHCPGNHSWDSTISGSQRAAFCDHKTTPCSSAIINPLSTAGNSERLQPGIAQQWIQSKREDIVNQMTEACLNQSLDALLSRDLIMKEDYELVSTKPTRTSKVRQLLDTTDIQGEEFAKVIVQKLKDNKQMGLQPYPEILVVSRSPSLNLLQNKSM
XBP1 UPR activ = activators of adaptive arm of unfolded protein response (XBP1); CHO-XBP1 luciferase reporter, IRE1-XBP1 UPR activation, luminescence; percent of tunicamycin response, DMSO as zero; activation, % at 20 µM; 330,000 tested, 0.33% active;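 active = versus positive control, 20 µM dose yields 30% or more activation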;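 note: 100% = tunicamycin at 10 µg/mL and 0% = DMSO only wells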
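Material: CHO cell line with stable XBP1 luciferase reporter; buffer or medium: F12 medium containing 10% fetal bovine serum; compound: single point, 20 µM final compound, 1% DMSO; incubation: 6 h treatment, 37 °C; measured by: glow luminescence from Steady-Glo reagent; evaluation: activation, % of tunicamycin; control set: tunicamycin high, DMSO low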
CHOP inh = inhibitors of CHOP induction in ER stress response | CHO-K1 CHOP-promoter luciferase, tunicamycin-induced, 15-18 h | inhibition, % at 10 µM | 220,000 tested, 3.8% active;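 active = compounds that reduced the stress-induced luciferase reporter signal by more than about 70% of percent inhibition, limit read from the data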;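 note: 0% = tunicamycin plus vehicle and 100% = wells without tunicamycin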
TLR9-MyD88 block = inhibitors of human TLR9-MyD88 binding. 340,000 tested, 0.21% active. inhibition, % at 4.98 µM. AID 504734. Q9NR96+Q99836. CHO BLA complementation TLR9-MyD88, CCF4 FRET ratio;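 active = inhibition above the mean over all tested compounds plus 3 SD, cut at about 21% in these data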;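 note: 0% = DMSO only wells and 100% = clavulanate BLA inhibitor control wells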
* hit, by the source's call; · = no result given.

SMILES	TLR4 MyD88 comp	UPR CHOP act	NOD2 RIPK2 PPI	XBP1 UPR activ	CHOP inh	TLR9-MyD88 block
CCOC(=O)c1c(C)nc2c(c1-c1ccc(OC)c(OC)c1)C(=O)c1ccccc1-2	-19	0	-4	4	85*	-3
Cc1cccc(C)c1NC(=O)CSc1nc(C)c(CC(=O)c2ccc(Br)cc2)c(C)c1C#N	6	2	-7	23	91*	-8
c1ccc2c(c1)CCN(CCCNc1nc3ccccc3n3cnnc13)C2	-10	·	3	·	15	11
O=C(Nc1nccs1)c1cc2c(s1)-c1ccccc1OC2	-5	4	-9	8	61	2
O=c1[nH]nc(CNc2ccc(Cl)cc2Cl)c2ccccc12	-10	-1	-4	-1	71*	-8
O=C1CCC2S/C(=C/Nc3ccc(C(F)(F)F)cc3)C(=O)N12 (stereo not drawn)	3	-9	-2	-7	95*	1
CC(=O)Oc1cccc(/C=C2\C=C(c3ccc(C)cc3)OC2=O)c1	-10	0	-8	2	9	-3
Fc1ccc(-n2c(Cc3ccccc3)nnc2SCc2nc(-c3cccs3)no2)cc1	-5	0	2	-3	75*	-12
COc1cc(CNC2CCCC2)cc(Cl)c1OCc1ccccc1F	-2	-1	12	2	79*	6
O=C(CN1C(=O)c2ccccc2S1(=O)=O)c1ccccc1	-7	-5	1	-7	45	11
CCOc1cccc(-c2nn(-c3ccccc3)cc2/C=C(/C#N)C(=O)NCCCn2ccnc2)c1	-5	8	2	12	95*	3
O=S1(=O)C[C@H](N2CCCC2)[C@@H](COCc2ccccc2)N1	·	·	-14	·	·	·
COC(=O)C(CC(C)C)NC(=O)C(Cc1ccccc1)NC(=O)C1CCCN1C(=O)OC(C)(C)C (stereo not drawn)	-9	1	4	-1	-10	4
CCn1c(-c2cc(-c3ccc(C)c(C)c3)nc3ccccc23)n[nH]c1=S	-10	1	·	1	76*	·
CC1(C(=O)NS(=O)(=O)C2CC2)CCCN(C(=O)COCc2ccccc2)C1 (stereo not drawn)	·	·	-11	·	·	·
Cc1cc(C)nc(Nc2n[nH]c(COc3ccc4ccccc4c3)n2)n1	-4	-1	0	-3	87*	1
CC1=C(C#N)c2nc(N)c(C#N)c(C)c2/C1=C\c1ccc(C)cc1	-7	-11	·	-6	98*	·
COc1ccc(/C=C2\SC(=O)N(CC(=O)NNC(=O)c3ccccc3O)C2=O)cc1	6	1	-1	-1	78*	-5
COc1ccccc1C1=NOC(Cn2c(NCCOCCO)nc3c2c(=O)n(C)c(=O)n3C)C1 (stereo not drawn)	·	1	-4	-2	-6	·
O=c1cc(-c2ccccc2Cl)oc2cccc(O)c12	-7	3	-4	8	14	-7
COc1ccc(-c2nc(-c3ccc(Br)o3)no2)cc1OC	-4	8	1	9	45	0
Cc1cc(C)c2sc(NC(=O)C3=COCCO3)nc2c1	·	2	-4	-2	·	2
CCCn1c(O)c(C=Nc2ccccc2)sc1=S	7	5	-3	1	87*	9
Cc1ccc(NC(=O)c2cc(N3C(=O)CCC3=O)ccc2N2CCOCC2)cc1	-4	1	4	-2	-21	-3
Cc1ccc(-n2nc(C)c3c(C)c(CCC(=O)NCc4ccccc4)c(C)nc32)cc1	3	-2	4	0	70*	-9
SMILES	TLR4 MyD88 comp	UPR CHOP act	NOD2 RIPK2 PPI	XBP1 UPR activ	CHOP inh	TLR9-MyD88 block
CCN(C(=O)COC(=O)c1cc([N+](=O)[O-])ccc1N1CCOCC1)C1CCCCC1	·	0	-8	2	·	2
Cc1ccccc1/C=N/Nc1nc2ccccc2[nH]1	15	5	-4	0	8	-5
CCCc1nc(SCC(=O)Nc2nnc(CC)s2)c2c(C)c(C)sc2n1	-6	-1	-6	-3	47	4
COC(=O)c1ccccc1NC1=C/C(=N\S(=O)(=O)c2ccc(C(=O)O)cc2)c2ccccc2C1=O	·	23	1	4	·	-6
CC(C)c1cc(CN2CCN(CCC#N)CC2)cc(C(C)C)c1O	0	0	-5	-3	14	10
Cc1sc(NC(=O)c2ccco2)c(C(c2cccnc2)N2CCN(CCO)CC2)c1C (stereo not drawn)	-16	2	1	1	36	-1
c1ccc(-c2nnc3sc(CN4CCC5(CC4)OCCO5)cn23)cc1	2	1	-6	0	77*	-3
CC/C(=N/NC(=O)CNc1ccc(Cl)cc1C)c1ccccc1	-1	-1	-13	-1	70*	-3
C=CCNCCCOc1ccc(Cl)cc1C(C)(C)C	2	-1	5	5	72*	1
O=C(c1ccccc1)N1CCN(CC2CC=CCC2)CC1 (stereo not drawn)	9	0	-2	-1	79*	-14
c1csc(CSc2nc3ccccc3s2)c1	-1	3	9	2	86*	8
CCCCOC(=O)/C=C\C(=O)OCCCC	·	3	9	-2	-16	-5
Cc1c(C(=O)NCc2cccnc2)oc2ccc(S(=O)(=O)N3CC(C)CC(C)C3)cc12 (stereo not drawn)	-7	-2	7	1	102*	4
CNC(=O)C(C)Sc1ccc(S(=O)(=O)N2CCOCC2)cn1 (stereo not drawn)	·	-1	-10	-1	·	3
CCOC(=O)c1ccccc1NC(=O)C1COc2ccccc2O1 (stereo not drawn)	-8	6	-1	6	74*	-3
Cc1ccc(N=Nc2c(N)[nH]n3c(=O)cc(-c4ccccc4)nc23)cc1	8	1	-4	2	75*	-4
N#Cc1sc(=O)[nH]c1Cl	·	0	-4	-1	·	1
CC1CC(C)CN(c2ccc(-n3cnnn3)cc2[N+](=O)[O-])C1 (stereo not drawn)	4	0	-12	0	74*	0
CC(NC(=O)C(=O)N/N=C/c1ccccc1)c1ccccc1 (stereo not drawn)	-1	2	-8	3	71*	-6
Cc1ccc(CSCC(=O)N/N=C/c2sccc2C)cc1	-11	0	1	4	95*	5
CCOc1ccccc1-c1nc(-c2cc3ccc(C)cc3[nH]c2=O)no1	-3	-1	-3	6	72*	11
COC(=O)c1cn[nH]c1NC(=S)Nc1ccccc1C	-6	2	0	2	9	0
Cc1cc(NC(=O)CSc2nc3cc(C)c(C)cc3cc2C)no1	·	2	2	-7	·	-11
Cc1[nH]n(-c2ncc(-c3ccc(Cl)cc3)s2)c(=O)c1C(c1ccc(Cl)cc1)C(C#N)C#N (stereo not drawn)	-9	4	0	1	-3	-8
O=S(=O)(NCCC1=CCCCC1)c1ccc(Br)cc1	·	2	2	2	·	-7
